Experiments:
Rattus norvegicus = assay: AUC (0 to infinity) in Sprague-Dawley rat at 25 mg/kg administered via oral gavage measured up to 72 hrs by LC/MS analysis; format: ADME, organism-based; parameters: dose 25 mg/kg, route oral, time infinity; conditions: in vivo
Procedure, shortened: (§1)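 Male Sprague-Dawley rats, 4–6 weeks old, acclimatised 1 week, were dosed iv at 5 mg/kg or by oral gavage at 25 mg/kg. Vehicle was 2% DMSO, 4% EtOH, 4% castor oil, 90% H2O. Blood was drawn by orbital sinus puncture from 2 min to 72 h into heparinized tubes. Plasma was assayed by LC/MS with propranolol as internal standard. Three animals per group.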

[1] = Oral bioavailability in Sprague-Dawley rat at 25 mg/kg administered via gavage measured up to 72 hrs by LC/MS analysis; format: ADME, organism-based; conditions: in vivo; procedure, shortened: as §1
[2] = biological target: Platelet-derived growth factor receptor alpha (Homo sapiens, UniProt P16234); assay: Inhibition of recombinant cytoplasmic human GST-tagged PDGFRalpha expressed in baculovirus using poly (4:1 Glu, Tyr) peptide as substrate after 1 hr by ADP-Glo assay
[3] = biological target: Fibroblast growth factor receptor 2 (Homo sapiens, UniProt P21802); assay: Inhibition of cytoplasmic recombinant human His-tagged FGFR2 (403 to 822 residues) expressed in baculovirus using tyr4 peptide as substrate after 1 hr by FRET-based Z'-Lyte assay
[4] = biological target: Vascular endothelial growth factor receptor 2 (Homo sapiens) (UniProt P35968); assay: Inhibition of human KDR (R787 to P1253 residues) expressed in mammalian expression system at 100 nM by KINOMEscan assay relative to control
[5] = biological target: Tyrosine-protein kinase Lyn (Homo sapiens) (UniProt P07948); assay: Inhibition of recombinant human LYN-A expressed in bacterial expression system at 100 nM by KINOMEscan assay relative to control
[6] = biological target: T1, Macrophage colony-stimulating factor 1 receptor (Mus musculus) (UniProt P09581); assay: Inhibition of CSF1R in mouse RAW264.7 cells assessed as suppression of AKT phosphorylation preincubated for 6 hrs followed by CSF1 stimulation for 20 mins by Western blot analysis; format: cell-based
T1 sequence (whole entry): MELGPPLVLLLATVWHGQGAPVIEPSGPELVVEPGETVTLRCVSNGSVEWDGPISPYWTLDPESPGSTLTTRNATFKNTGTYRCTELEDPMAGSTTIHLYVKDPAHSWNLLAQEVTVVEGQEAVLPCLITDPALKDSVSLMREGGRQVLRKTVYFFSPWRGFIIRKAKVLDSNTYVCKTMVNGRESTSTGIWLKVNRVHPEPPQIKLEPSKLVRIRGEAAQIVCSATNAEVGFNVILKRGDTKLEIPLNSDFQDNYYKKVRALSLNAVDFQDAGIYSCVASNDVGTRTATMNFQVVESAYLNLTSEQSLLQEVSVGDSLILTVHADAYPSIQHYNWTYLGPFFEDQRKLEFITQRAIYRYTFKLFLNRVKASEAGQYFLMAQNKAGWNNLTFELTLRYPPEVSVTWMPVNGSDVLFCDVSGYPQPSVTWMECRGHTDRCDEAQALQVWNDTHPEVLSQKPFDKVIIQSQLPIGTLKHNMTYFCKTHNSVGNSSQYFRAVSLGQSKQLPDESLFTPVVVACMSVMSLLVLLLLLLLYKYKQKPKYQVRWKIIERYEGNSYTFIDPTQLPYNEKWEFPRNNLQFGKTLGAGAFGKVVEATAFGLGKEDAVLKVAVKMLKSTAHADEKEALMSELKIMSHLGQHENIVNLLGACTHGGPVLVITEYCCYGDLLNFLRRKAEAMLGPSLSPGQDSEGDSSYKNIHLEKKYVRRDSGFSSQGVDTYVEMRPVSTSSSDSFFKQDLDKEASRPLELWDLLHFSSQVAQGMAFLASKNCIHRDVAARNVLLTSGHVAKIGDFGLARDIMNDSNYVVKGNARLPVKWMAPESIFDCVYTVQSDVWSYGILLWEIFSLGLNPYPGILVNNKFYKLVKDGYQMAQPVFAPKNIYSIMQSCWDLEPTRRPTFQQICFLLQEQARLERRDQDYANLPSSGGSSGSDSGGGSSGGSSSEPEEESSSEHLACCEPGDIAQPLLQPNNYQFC
Procedure, shortened: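 RAW264.7 cells were seeded, incubated overnight and treated 6 h with graded compound concentrations, then stimulated 20 min with CSF-1 (50 ng/mL). Lysates were run on 8−12% SDS-PAGE and immunoblotted for p-CSF1R (Tyr723), CSF1R, p-AKT, AKT and GAPDH. Bands were quantified and normalized to GAPDH. Mean ± SEM of at least three experiments.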

RAW264.7 [7] = assay: Antimigratory activity against mouse RAW264.7 cells assessed as inhibition of human LNCaP-MDV-CM mediated macrophage migration at 0.625 uM after 24 hrs by crystal violet staining based transwell assay relative to control; format: functional; conditions: RAW264.7, 24 h
Procedure, shortened: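 RAW264.7 cells, (2−4) × 10^5, were placed serum-free in the upper insert of a transwell. The lower chamber held conditioned medium from LNCaP cells grown 48 h in 10% FBS RPMI 1640 with 10 μM MDV3100 or DMSO. Compound at 0.625–5.0 μM was added to the top chamber for 24 h at 37 °C. Migrated cells were fixed in methanol, stained with 0.25% crystal violet and counted in six random fields at 200×. Three independent experiments.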

RAW264.7 [8] = assay: Downregulation of IL10 mRNA expression in mouse RAW264.7 cells after 48 hrs by qRT-PCR analysis relative to DMSO; format: functional, cell-based
Procedure, shortened: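 RAW264.7 macrophages were treated 48 h with compound at 0.08, 0.4 or 2.0 μM, or DMSO vehicle. Total RNA was extracted with TRIzol and transcripts were quantified by qRT-PCR using gene-specific primers. Run three times, each in triplicate.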

RAW264.7 [9] = assay: Inhibition of protumorigenic potential of mouse RAW264.7 cells assessed as abrogation of human LNCAP cell growth enhancement of macrophages at 2 uM co-cultured for 48 hrs by CCK8 assay relative to control; format: functional; conditions: RAW264.7, 48 h
Procedure, shortened: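 LNCaP cells, (2−4) × 10^5, were seeded in the lower transwell chamber. After 2 h, (1−2) × 10^6 RAW264.7 cells were added in a 0.4 μm insert. Compound at 0.016–2.0 μM was added to the top chamber and cells were cocultured 48 h at 37 °C. LNCaP cells were then imaged and counted by CCK8. Run three times, each in triplicate.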

Homo sapiens = species: Homo sapiens; assay: Selectivity ratio of IC50 for recombinant human wild type GST-tagged EGFR cytoplasmic domain (668 to 1210 residues) expressed in baculovirus to IC50 for recombinant human His-tagged CSF1R cytoplasmic domain (538 to 910 residues) expressed in baculovirus
Procedure, shortened: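 Z′-Lyte FRET assay with CSF1R or EGFR and 2 μM Tyr4 peptide substrate in 1× kinase buffer. ATP was supplied as a 100 μM solution, a stock and not the final concentration. Compounds were 3-fold serially diluted in DMSO. Reaction ran 1 h at room temperature, followed by 1 h development and a stop reagent. Phospho-peptide, no-ATP and DMSO controls were included. IC50 by curve fitting; mean of at least three independent experiments.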

Platelet-derived growth factor receptor alpha, sequence (P16234 whole entry, the tested form may be a part): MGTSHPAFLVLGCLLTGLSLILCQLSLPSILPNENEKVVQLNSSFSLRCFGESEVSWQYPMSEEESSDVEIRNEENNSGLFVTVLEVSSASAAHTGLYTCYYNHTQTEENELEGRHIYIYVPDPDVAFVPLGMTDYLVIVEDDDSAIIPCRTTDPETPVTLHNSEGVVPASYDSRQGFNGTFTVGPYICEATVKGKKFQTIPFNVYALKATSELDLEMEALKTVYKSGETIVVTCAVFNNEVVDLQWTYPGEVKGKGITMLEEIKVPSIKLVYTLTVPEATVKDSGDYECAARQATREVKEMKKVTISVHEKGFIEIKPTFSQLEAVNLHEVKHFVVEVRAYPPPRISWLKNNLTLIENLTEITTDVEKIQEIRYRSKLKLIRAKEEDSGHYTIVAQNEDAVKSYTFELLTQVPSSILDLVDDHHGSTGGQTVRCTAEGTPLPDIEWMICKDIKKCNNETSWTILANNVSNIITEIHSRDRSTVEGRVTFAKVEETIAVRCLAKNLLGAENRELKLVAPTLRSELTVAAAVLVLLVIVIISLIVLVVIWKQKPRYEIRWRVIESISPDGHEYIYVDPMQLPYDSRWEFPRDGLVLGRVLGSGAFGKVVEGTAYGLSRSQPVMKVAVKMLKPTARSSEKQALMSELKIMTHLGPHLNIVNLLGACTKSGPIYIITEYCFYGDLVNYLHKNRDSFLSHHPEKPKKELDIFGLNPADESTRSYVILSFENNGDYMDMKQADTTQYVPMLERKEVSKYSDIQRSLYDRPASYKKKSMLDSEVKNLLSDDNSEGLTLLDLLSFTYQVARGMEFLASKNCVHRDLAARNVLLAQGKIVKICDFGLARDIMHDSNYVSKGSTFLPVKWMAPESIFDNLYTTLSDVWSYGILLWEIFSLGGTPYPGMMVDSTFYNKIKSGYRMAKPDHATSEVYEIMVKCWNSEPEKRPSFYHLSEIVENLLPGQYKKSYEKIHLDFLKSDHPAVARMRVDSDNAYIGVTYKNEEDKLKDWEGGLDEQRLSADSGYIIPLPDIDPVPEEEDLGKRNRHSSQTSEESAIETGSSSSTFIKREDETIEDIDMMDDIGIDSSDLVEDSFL
Fibroblast growth factor receptor 2, sequence (P21802 whole entry, the tested form may be a part): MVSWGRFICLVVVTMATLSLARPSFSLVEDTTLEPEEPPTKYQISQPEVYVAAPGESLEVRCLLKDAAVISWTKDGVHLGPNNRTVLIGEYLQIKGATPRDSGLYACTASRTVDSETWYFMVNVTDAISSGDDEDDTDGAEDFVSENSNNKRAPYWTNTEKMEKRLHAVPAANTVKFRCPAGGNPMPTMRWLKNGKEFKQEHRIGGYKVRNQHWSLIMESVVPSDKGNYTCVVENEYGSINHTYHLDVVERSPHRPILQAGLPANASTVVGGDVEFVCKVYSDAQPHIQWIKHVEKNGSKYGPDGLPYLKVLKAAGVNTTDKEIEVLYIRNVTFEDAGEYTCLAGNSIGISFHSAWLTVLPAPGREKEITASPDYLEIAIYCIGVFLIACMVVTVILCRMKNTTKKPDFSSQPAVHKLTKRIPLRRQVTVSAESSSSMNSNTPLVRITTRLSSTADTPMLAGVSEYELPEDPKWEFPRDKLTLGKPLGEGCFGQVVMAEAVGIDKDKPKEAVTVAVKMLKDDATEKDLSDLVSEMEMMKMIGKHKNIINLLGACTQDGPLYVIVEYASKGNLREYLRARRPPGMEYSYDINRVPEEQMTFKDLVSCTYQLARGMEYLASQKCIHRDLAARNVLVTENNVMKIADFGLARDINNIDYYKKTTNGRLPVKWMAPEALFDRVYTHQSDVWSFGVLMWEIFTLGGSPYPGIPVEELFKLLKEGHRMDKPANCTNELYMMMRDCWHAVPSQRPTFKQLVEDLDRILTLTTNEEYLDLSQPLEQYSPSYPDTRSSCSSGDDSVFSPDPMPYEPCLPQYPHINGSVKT
Vascular endothelial growth factor receptor 2 (Homo sapiens), sequence (P35968 whole entry, the tested form may be a part): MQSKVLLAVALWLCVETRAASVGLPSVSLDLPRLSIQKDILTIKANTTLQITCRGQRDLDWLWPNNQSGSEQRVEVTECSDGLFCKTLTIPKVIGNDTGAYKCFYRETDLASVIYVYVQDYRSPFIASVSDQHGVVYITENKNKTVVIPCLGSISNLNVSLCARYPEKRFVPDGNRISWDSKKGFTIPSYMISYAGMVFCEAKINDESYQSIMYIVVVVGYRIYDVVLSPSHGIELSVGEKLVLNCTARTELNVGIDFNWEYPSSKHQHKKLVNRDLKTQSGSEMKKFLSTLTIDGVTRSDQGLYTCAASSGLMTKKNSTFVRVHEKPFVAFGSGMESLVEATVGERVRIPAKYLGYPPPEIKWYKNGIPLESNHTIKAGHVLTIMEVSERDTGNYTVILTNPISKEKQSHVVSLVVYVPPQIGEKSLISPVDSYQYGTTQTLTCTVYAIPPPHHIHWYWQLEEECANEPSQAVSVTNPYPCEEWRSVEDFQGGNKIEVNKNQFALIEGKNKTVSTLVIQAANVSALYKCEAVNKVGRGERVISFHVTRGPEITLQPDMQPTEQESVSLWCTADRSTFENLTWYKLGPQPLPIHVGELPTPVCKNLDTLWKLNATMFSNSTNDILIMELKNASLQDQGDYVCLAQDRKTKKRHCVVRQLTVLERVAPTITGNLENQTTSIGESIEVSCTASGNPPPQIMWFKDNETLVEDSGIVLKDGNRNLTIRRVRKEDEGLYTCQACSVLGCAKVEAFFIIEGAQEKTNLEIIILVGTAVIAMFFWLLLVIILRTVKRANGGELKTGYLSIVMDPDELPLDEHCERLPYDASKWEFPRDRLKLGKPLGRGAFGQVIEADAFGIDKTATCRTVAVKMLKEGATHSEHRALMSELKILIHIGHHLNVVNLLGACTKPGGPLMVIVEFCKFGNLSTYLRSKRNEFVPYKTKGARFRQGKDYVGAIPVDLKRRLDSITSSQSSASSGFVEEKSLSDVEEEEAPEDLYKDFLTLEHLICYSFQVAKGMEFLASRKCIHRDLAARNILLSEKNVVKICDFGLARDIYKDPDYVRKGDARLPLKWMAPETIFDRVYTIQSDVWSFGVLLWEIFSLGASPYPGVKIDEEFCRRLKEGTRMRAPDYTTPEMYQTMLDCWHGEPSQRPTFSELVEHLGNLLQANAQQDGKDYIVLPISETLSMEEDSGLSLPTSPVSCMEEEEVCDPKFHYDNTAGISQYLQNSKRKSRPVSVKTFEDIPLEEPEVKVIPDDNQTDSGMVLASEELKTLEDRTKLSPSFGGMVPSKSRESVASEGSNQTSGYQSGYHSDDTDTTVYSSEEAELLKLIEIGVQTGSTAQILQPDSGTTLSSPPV
Tyrosine-protein kinase Lyn (Homo sapiens), sequence (P07948 2-512 limits assumed): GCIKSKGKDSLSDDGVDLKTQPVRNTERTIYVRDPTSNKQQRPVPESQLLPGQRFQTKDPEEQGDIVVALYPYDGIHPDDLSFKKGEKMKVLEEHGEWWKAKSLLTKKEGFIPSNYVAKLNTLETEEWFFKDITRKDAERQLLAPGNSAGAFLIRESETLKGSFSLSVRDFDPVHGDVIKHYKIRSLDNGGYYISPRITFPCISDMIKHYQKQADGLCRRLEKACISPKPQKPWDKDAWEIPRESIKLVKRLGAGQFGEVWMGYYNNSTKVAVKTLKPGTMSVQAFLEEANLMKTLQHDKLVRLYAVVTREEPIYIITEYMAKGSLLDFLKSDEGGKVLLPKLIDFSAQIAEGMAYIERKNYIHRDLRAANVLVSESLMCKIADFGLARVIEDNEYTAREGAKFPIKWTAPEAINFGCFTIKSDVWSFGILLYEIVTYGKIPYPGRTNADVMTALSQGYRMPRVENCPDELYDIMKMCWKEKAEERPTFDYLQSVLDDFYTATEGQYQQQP

AUC (Rattus norvegicus): 6462 ng·h/mL
bioavailability [1]: 44.4%
IC50 [2]: 74 nM
IC50 [3]: 27 nM
inhibition [4]: > 90%
inhibition [5]: > 90%
inhibition [6]: Dose-dependent effect
Ratio IC50 (Homo sapiens): 120
SMILES: CCC(=O)N1CC[C@H](N2C(=O)N(c3cc(OC)ccc3Cl)Cc3cnc(Nc4ccc(N5CCN(C6COC6)CC5)c(C)c4)nc32)C1
inhibition at 0.625 µM (RAW264.7 [7]): 44.5%
Activity (RAW264.7 [8]): Dose-dependent effect
inhibition at 2 µM (RAW264.7 [9]): 94.6%

— ChEMBL document CHEMBL4033795, “Design, Synthesis, and Structure-Activity Relationship Study of 2-Oxo-3,4-dihydropyrimido[4,5- d]pyrimidines as New Colony Stimulating Factor 1 Receptor (CSF1R) Kinase Inhibitors” (J Med Chem, 2018)
